Measured values as given in BindingDB's records for doi:10.1016/j.bmc.2010.05.001 (St. Jude Children'S Research Hospital, 2011).

How the values were obtained:
Zinc finger protein GLI1 [1] = molecular target: T1, Zinc finger protein GLI1 (Homo sapiens, UniProt P08151); experiment: Inhibition of human Gli1 expressed in mouse C3H10T1/2 cells assessed as inhibition of transcriptional activity after 24 hrs by luciferase reporter gene assay
T1 sequence (P08151 whole entry): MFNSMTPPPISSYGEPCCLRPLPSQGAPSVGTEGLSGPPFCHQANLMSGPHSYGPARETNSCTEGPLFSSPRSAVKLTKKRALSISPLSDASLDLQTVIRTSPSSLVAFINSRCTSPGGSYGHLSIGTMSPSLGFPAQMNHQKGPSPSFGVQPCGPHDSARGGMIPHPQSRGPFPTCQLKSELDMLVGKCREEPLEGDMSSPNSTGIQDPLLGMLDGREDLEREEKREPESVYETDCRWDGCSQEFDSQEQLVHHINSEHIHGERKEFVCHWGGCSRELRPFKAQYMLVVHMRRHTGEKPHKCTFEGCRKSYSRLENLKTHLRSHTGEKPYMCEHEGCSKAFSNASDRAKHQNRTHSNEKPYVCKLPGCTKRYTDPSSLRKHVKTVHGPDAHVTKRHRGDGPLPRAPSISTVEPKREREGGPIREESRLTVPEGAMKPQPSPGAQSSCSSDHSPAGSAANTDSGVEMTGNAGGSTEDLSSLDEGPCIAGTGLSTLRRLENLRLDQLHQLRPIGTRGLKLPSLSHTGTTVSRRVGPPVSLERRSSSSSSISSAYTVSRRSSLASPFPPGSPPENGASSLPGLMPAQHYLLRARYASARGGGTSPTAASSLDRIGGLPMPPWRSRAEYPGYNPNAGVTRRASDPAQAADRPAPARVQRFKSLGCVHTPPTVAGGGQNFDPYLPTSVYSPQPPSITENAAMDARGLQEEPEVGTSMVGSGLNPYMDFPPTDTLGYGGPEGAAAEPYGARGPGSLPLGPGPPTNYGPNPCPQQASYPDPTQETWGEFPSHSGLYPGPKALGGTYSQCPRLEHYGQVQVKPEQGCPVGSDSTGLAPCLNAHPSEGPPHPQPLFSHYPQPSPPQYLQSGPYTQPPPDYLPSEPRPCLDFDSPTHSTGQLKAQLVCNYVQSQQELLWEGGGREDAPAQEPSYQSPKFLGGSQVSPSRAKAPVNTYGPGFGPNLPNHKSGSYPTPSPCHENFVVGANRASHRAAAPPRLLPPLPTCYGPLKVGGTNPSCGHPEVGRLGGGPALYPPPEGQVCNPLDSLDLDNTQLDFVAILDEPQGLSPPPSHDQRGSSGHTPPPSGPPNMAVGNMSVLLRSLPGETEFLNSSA
In short: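 C3H10T1/2 cells transiently transfected overnight with GliLuc-BS, pRL-TK Renilla control and human Gli1 (or mouse Gli2 for Gli2 lines), 250 ng/mL each for the Gli plasmids. Firefly/Renilla dual-luciferase ratio normalized to DMSO, triplicates. Dose–response IC50 from curve fitting.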

Zinc finger protein GLI1 [2] = molecular target: T1, Zinc finger protein GLI1; experiment: Inhibition of human Gli1-mediated transcriptional activity in human Rh30 cells after 24 hrs by luciferase reporter gene assay
In short: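 Rh30 cells without Gli1 transfection, transfected overnight with GliLuc-BS (500 ng/mL) and pRL-CMV (2.5 ng/mL), then replated in 96-well plates. Compound given in RPMI-1640/10% FBS for 24 h at 37 °C. Firefly luminescence divided by Renilla and normalized to DMSO-treated cells (0% inhibition), triplicates.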

Structure (SMILES) | IC50 (Zinc finger protein GLI1 [1]) | IC50 (Zinc finger protein GLI1 [2])
CCCN(C(=O)C(C)c1cccc(C(=O)c2ccccc2)c1)c1ccc2[nH]ccc2c1 (configuration not stated) [2-(3-Benzoylphenyl)-N-(1H-indol-5-yl)-N-propylpropanamide] | 1.6 µM | 
CN(C)c1ccccc1CN1CCCN(Cc2ccccc2N(C)C)C1c1ccncc1 [2-((3-(2-(dimethylamino)benzyl)-2-(pyridin-4-yl)-tetrahydropyrimidin-1(2H)-yl)methyl)-N,N-dimethylbenzenamine] |  | 40 µM
